Several values for one entry are separate records, joined by “and”; a condition that tells them apart may be missing. Equal entries are not always repeated. Where two headings read alike, the source gives them in different places.
Tests used:
[1] = system: HCT-116 cells; experiment: Flow cytometric analysis of apoptosis; type: cell-based, human
[2] = target: EGFR^T790M (Homo sapiens, UniProt P00533, T790M); experiment: In vitro EGFR kinase inhibition; type: biochemical
[3] = system: Bcl-2; experiment: RT-PCR, Bcl-2 level in HCT-116 cells; type: cell-based, human
[4] = system: BAX; experiment: RT-PCR, BAX level in HCT-116 cells; type: cell-based, human; details: HCT-116 treated with 23.3 µM, vs control cells = 1
Outline: (§1)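 Total RNA extracted from HCT-116 cells after test compound exposure using a commercial extraction kit. Transcript levels were measured by RT-PCR with SYBR Green master mix. Expression was compared with untreated control cells, taken as 1, and reported as fold change.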

[5] = system: HCT-116 cells; experiment: MTT cytotoxicity, HCT-116; type: cell-based, human
[6] = target: EGFR^WT (Homo sapiens, UniProt P00533); experiment: In vitro EGFR kinase inhibition; type: biochemical
[7] = system: H1975 cells; experiment: MTT cytotoxicity, H1975; type: cell-based; details: Homo sapiens, NCI-H1975, read-out: H1975 IC50
[8] = system: Casp3; experiment: RT-PCR, Casp3 level in HCT-116 cells; type: cell-based, human; details: HCT-116 treated with 23.3 µM, vs control cells = 1
Outline: as §1

[9] = system: Casp9; experiment: RT-PCR, Casp9 level in HCT-116 cells; type: cell-based, human; details: HCT-116 treated with 23.3 µM, vs control cells = 1
Outline: as §1

[10] = Homo sapiens, HCT-116, read-out: HCT-116 IC50, MTT, erlotinib as reference
[11] = read-out: HCT-116 IC50, MTT, erlotinib as reference

Sequence of EGFR^WT (P00533 25-1210): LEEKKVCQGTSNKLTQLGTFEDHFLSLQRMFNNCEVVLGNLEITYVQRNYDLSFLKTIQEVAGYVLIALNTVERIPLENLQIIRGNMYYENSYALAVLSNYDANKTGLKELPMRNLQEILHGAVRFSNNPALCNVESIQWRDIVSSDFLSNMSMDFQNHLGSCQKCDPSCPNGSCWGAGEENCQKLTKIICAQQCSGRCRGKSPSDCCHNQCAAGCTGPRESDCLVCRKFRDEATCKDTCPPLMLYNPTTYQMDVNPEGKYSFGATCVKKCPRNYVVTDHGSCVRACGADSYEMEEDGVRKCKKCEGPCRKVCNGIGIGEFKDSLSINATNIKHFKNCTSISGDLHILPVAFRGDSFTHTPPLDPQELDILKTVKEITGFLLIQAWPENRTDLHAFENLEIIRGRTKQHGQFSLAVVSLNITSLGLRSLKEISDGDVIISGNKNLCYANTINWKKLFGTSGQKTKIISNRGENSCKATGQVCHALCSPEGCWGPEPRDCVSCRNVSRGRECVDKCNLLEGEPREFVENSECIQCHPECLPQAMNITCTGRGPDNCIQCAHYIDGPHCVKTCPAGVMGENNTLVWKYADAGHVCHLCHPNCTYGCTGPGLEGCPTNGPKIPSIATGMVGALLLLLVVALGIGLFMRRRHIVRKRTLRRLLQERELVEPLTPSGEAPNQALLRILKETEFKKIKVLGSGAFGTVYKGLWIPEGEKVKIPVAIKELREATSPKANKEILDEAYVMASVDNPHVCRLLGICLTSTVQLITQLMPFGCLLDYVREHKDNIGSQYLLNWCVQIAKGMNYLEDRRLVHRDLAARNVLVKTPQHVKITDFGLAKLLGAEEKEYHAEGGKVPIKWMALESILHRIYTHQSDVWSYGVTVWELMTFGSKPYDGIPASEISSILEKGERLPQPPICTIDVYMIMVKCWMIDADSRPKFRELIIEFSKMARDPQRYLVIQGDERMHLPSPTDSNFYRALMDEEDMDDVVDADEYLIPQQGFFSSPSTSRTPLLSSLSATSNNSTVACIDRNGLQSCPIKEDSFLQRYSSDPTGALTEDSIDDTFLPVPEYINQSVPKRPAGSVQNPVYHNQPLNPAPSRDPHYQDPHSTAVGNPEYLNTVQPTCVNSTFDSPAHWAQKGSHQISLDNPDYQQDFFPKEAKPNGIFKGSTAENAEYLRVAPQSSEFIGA
Sequence of EGFR^T790M (P00533 25-1210 T790M): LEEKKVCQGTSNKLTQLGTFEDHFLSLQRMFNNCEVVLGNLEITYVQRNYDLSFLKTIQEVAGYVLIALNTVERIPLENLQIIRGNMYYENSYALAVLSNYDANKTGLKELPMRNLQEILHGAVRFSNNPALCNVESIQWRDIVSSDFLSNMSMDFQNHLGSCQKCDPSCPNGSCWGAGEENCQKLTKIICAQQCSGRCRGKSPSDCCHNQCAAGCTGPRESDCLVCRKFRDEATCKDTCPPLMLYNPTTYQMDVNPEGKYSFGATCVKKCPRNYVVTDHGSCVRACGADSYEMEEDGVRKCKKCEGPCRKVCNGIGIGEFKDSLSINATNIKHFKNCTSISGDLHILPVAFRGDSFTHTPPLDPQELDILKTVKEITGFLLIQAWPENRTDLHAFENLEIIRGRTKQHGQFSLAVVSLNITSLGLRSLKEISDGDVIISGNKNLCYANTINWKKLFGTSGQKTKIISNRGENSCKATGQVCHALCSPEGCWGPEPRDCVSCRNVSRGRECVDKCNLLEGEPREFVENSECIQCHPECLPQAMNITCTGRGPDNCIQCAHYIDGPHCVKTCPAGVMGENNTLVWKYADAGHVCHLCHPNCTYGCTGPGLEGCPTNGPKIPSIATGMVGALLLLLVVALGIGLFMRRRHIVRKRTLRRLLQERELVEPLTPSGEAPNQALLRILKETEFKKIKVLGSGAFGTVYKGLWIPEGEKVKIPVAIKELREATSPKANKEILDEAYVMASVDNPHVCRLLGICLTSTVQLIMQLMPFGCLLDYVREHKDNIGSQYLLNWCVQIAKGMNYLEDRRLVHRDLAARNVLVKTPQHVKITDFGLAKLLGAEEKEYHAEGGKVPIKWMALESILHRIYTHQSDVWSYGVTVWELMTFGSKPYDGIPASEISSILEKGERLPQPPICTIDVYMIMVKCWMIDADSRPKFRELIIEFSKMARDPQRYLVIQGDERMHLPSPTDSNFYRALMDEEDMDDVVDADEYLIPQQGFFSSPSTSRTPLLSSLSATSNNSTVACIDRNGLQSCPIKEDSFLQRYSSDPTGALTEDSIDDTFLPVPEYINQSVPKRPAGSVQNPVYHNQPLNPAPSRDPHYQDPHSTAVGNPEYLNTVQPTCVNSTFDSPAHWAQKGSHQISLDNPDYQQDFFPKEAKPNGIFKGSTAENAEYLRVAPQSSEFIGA

| SMILES | increase of the total percentage of apoptotic cells vs control ([1]; HCT-116) [folds] | Apoptosis, Early ([1]; HCT-116, 72 h, Annexin V/PI) [%] | Apoptosis, Late ([1]; HCT-116, 72 h, Annexin V/PI) [%] | Necrosis ([1]; HCT-116, 72 h, Annexin V/PI) [%] | IC50 [2] [µM] | Bcl-2 reduction compared to the control ([3]; HCT-116, reduction factor) [fold] | RT-PCR Fold change Bcl-2 ([3]; HCT-116 treated with 23.3 µM, vs control cells = 1) | RT-PCR Fold change BAX [4] | IC50 [5, 10] [µM] | selectivity index (SI), HCT-116 ([5]; SI = IC50 normal cells (Vero) / IC50 cancer cells) | IC50 [5, 11] [µM] | IC50 [6] [µM] | IC50 [7] [µM] | RT-PCR Fold change Casp3 [8] | RT-PCR Fold change Casp9 [9] |
| --- | --- | --- | --- | --- | --- | --- | --- | --- | --- | --- | --- | --- | --- | --- | --- |
| Cn1cnc2c1c(=O)n(CC(=O)Nc1c(Cl)cccc1Cl)c(=O)n2C [Compound T-1-DOCA, N-(2,6-Dichlorophenyl)-2-(3,7-dimethyl-2,6-dioxo-2,3,6,7-tetrahydro-1H-purin-1-yl)acetamide] | ~10 | 8.55 | 18.07 | 3.09 | 0.269 | 2 | 0.521 | 5.522 | 23.4 | 4.1 | 23.3 | 0.0569 | 14.1 | 3.8 and 3.829 | 2.2 and 2.238 |
| C#Cc1cccc(Nc2ncnc3cc(OCCOC)c(OCCOC)cc23)c1 [Erlotinib, reference compound] |  |  |  |  |  |  |  |  | 17.8 |  | 17.9 |  |  |  |  |

From article PMC10693208 (Evolutionary Bioinformatics Online, 2023)
